In ChEMBL document CHEMBL2331365, “Discovery of novel 2-hydroxydiarylamide derivatives as TMPRSS4 inhibitors” (Bioorg Med Chem Lett, 2013):
pIC50: −log10 of the molar value. Structures can show the parent of a compound that is named as a salt.

Key:
[1] = biological target: T1, Transmembrane protease serine 4 (Homo sapiens, UniProt Q9NRS4); assay: Inhibition of N-terminal His6-tagged recombinant TMPRSS4 (unknown origin) fused with enterokinase cleavage sequence DYKDDDGDYKDDDDK expressed in Escherichia coli BL21 (DE3) using Z-Phe-Arg-7-amido-4-methylcoumarin hydrochloride as substrate by fluorometric analysis
T1 sequence (Q9NRS4 whole entry, the tested form may be a part): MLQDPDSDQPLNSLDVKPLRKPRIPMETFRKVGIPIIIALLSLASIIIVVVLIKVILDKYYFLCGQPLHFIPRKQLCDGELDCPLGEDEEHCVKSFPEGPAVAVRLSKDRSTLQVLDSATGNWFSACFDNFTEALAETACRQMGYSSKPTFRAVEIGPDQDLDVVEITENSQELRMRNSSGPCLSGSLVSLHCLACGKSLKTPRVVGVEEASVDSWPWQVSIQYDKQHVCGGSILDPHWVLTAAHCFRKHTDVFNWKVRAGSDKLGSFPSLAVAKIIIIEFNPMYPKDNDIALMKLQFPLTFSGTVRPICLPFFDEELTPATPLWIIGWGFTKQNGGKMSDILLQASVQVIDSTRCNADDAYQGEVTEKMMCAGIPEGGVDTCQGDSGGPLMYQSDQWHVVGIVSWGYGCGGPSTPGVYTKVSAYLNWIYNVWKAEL

[2] = biological target: T1, Transmembrane protease serine 4; assay: Inhibition of TMPRSS4 in human SW480 cells assessed as inhibition of cell invasion at 0.1 uM relative to control; format: cell-based
Procedure, shortened: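 SW480 cells overexpressing TMPRSS4 (clone T19) left to invade reconstituted basement membrane (Matrigel) with 0.1 µM compound present. Invasion expressed as percent inhibition relative to DMSO negative control.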

[3] = Cytotoxicity against human SW480 cells overexpressing TMPRSS4 assessed as cell viability at 0.1 uM after 2 days by CCK-8 assay; format: cell-based; conditions: read-out: Activity
Procedure, shortened: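 Seeded at 10,000 cells/well, exposed to 0.1 µM compound or none at 37 °C for 2 days; CCK-8 reagent added and absorbance read at 450 nm. Higher value taken as lower cytotoxicity.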

SMILES	pIC50 [1]	inhibition [2] [%]	viability at 48 h, 0.1 µM [3] [%]
Cc1cc(C)cc(NC(=O)c2cc(Cl)ccc2O)c1	4.41	–	–
O=C(Nc1cc(C(F)(F)F)cc(C(F)(F)F)c1)c1cc(F)ccc1O	4.54	–	–
O=C(Nc1ccccc1)c1cc(Cl)ccc1O	4.30	–	–
NCCc1ccc(S(=O)(=O)F)cc1 [4-AMINOETHYLBENZENESULFONYL FLUORIDE HYDROCHLORIDE]	4.41	–	–
O=C(Nc1cc(C(F)(F)F)cc(C(F)(F)F)c1)c1ccc2ccccc2c1O	< 4.00	–	–
O=C(Nc1cccc(C(F)(F)F)c1)c1cc(Cl)ccc1O	4.89	–	–
O=C(Nc1cc(Br)cc(C(F)(F)F)c1)c1cc(Cl)ccc1O	4.92	43	93
O=C(Nc1cc(C(F)(F)F)cc(C(F)(F)F)c1)c1cccc(Cl)c1O	4.92	–	–
O=C(Nc1cc(C(F)(F)F)c(Br)c(C(F)(F)F)c1)c1cc(Cl)ccc1O	5.22	53	89
COc1cc(NC(=O)c2cc(Cl)ccc2O)cc(C(F)(F)F)c1	4.80	–	–
O=C(Nc1cc(C(F)(F)F)cc(C(F)(F)F)c1)c1c[nH]c2ccccc2c1=O	< 4.00	–	–
O=C(Nc1cc(C(F)(F)F)cc(C(F)(F)F)c1)c1cc([N+](=O)[O-])ccc1O	4.92	26	96
O=C(Nc1cc(Cl)cc(Cl)c1)c1cc(Cl)ccc1O	4.72	–	–
O=C(Nc1cc(C(F)(F)F)cc(C(F)(F)F)c1)c1ccc(Cl)cc1O	4.92	–	–
O=C(Nc1ccnc(Cl)c1)c1cc(Cl)ccc1O	< 4.00	–	–
O=C(NCc1cc(C(F)(F)F)cc(C(F)(F)F)c1)c1cc(Cl)ccc1O	4.74	–	–
N#Cc1ccc(O)c(C(=O)Nc2cc(C(F)(F)F)cc(C(F)(F)F)c2)c1	4.72	–	–
N#Cc1ccc(NC(=O)c2cc(Cl)ccc2O)nc1	4.10	–	–
O=C(Nc1cc(C(F)(F)F)cc(C(F)(F)F)c1)c1cc(Cl)ccc1O [IMD-0354]	4.96	45	90
O=C(Nc1ncccn1)c1cc(Cl)ccc1O	< 4.00	–	–

SMILES	pIC50 [1]	inhibition [2] [%]	viability at 48 h, 0.1 µM [3] [%]
O=C(Nc1cc(C(F)(F)F)ccc1C(F)(F)F)c1cc(Cl)ccc1O	4.70	–	–
O=C(Nc1cc(C(F)(F)F)cc(C(F)(F)F)c1)c1ccccc1O	< 4.00	–	–
O=C(Nc1ccc(Br)c(C(F)(F)F)c1)c1cc(Cl)ccc1O	4.52	–	–
CC(=O)Oc1ccc(Cl)cc1C(=O)Nc1cc(C(F)(F)F)cc(C(F)(F)F)c1	< 4.00	–	–
O=C(Nc1cnc2ccccc2c1)c1cc(Cl)ccc1O	4.07	–	–
O=C(Nc1ccc(C(F)(F)F)c(C(F)(F)F)c1)c1cc(Cl)ccc1O	4.89	–	–
COc1ccc(O)c(C(=O)Nc2cc(C(F)(F)F)cc(C(F)(F)F)c2)c1	4.54	–	–
O=C(Nc1cc(C(F)(F)F)cc(C(F)(F)F)c1)c1cc(Cl)cnc1O	< 4.00	–	–
Cc1ccc(O)c(C(=O)Nc2cc(C(F)(F)F)cc(C(F)(F)F)c2)c1	4.55	–	–
N#Cc1ccc(NC(=O)c2cc(Cl)ccc2O)cc1	4.12	–	–
O=C(Nc1ccc(Cl)c(C(F)(F)F)c1)c1cc(Cl)ccc1O	4.46	–	–
Cc1c(C(F)(F)F)cc(NC(=O)c2cc(Cl)ccc2O)cc1C(F)(F)F	5.00	43	90
NC(=O)c1ccc(O)c(C(=O)Nc2cc(C(F)(F)F)cc(C(F)(F)F)c2)c1	< 4.00	–	–
O=C(Nc1cc(C(F)(F)F)cc(C(F)(F)F)c1)c1cc(Cl)ccc1OCc1ccccc1	< 4.00	–	–
O=C(Nc1cc(C(F)(F)F)ccc1F)c1cc(Cl)ccc1O	4.55	–	–
O=C(Nc1cc(C(F)(F)F)cc(C(F)(F)F)c1)c1cc(Br)ccc1O	4.89	–	–
COc1c(C(F)(F)F)cc(NC(=O)c2cc(Cl)ccc2O)cc1C(F)(F)F	4.92	–	–
O=C(Nc1cc(Cl)c(Cl)c(Cl)c1)c1cc(Cl)ccc1O	< 4.00	–	–
O=C(Nc1ccc(C(F)(F)F)cn1)c1cc(Cl)ccc1O	< 4.00	–	–
O=C(Nc1ccc(Cl)nc1)c1cc(Cl)ccc1O	< 4.00	–	–
